# Assay outcomes as filed in PubChem BioAssay.
# Rce1 inh = blocks yeast Ras-converting enzyme | yeast membranes, quenched prenylated peptide cleavage fluorescence | calls only | hit rate 0.27% among 290,000;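 active = fall in fluorescence gain of 50% or more versus controls, with final raw signal at or below 3038400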;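 also: plate controls were neutral control wells for no effect and wells lacking membranes for full effect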
# Target sequence (Q03530 whole entry, looked up): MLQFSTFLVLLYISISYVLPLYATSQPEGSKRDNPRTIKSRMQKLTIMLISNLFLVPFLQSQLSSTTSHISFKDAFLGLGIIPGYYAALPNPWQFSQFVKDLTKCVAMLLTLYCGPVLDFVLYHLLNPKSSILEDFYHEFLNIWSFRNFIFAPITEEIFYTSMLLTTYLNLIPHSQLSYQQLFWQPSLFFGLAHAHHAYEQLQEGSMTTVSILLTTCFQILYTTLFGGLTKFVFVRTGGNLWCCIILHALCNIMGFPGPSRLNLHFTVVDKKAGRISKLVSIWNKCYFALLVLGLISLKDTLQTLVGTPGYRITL
# T cell modulator = T cell immune modulators affecting CD8 T cell-vesicle binding; 2C CD8+ T cell-vesicle binding, flow cytometry; stronger effect = lower value; hit rate 0.068% among 330,000; response (vesicle binding), % at 7 µM;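 active = response, share of CD8 T cells binding vesicles, and their 90th percentile fluorescence all below set limits, cut at about 80% in these data, passing the limit was not always enough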;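 also: values below 100% mean blocked vesicle binding to the CD8+ T cells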
#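 Material: 2C TCR transgenic mouse naive CD8+ T cells, MACS-purified. Also added: QL9-charged Drosophila Ld/ICAM-1/B7-1 vesicles. Timing: binding 1.5 h at 37 °C. Measured by: high-throughput flow cytometry with anti-B7-1 and anti-CD8 staining. Read-out: percent CD8+ FL2 mean versus row control. Controls: Unloaded micro-vesicles (low), QL9 vesicles with 0.7% DMSO (high).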
# V-ATPase pHluor = regulators of yeast V-ATPase proton transport. response, % at 10 µM. S. cerevisiae, pHLuorin cytosolic pH fluorescence. AID 504577. hit rate 0.37% among 350,000; in the data active = response mostly above about 7.3%, no sharp cut-off; inactive = mostly below about 5.4%; also: actives read high
# Yeast superoxide = caloric restriction mimetics inhibiting age-related superoxide in yeast. hit rate 0.18% among 330,000. AID 2690. superoxide response (% of plate mean), % at 10 µM. S. cerevisiae aged cells, superoxide DHE fluorescence; stronger effect = lower value;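 active = superoxide response under a set limit, about three screen SD below normal, cut at about 65% in these data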;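 also: yeast aged for seven days with compound at 30 °C before DHE staining; 100% = average MFI of all compound-treated wells on the plate with controls excluded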
# proKLK7 act = proKLK7 (human) activation, primary screen | P49862 | purified proKLK7, EDANS-DABCYL substrate fluorescence; 100% is mature enzyme control, 0% vehicle | hit rate 0.9% among 370,000 | activation, % at 7 µM | AID 652039;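 active = activation above the mean of all tested compounds plus 3 SD, computed per campaign excluding outliers beyond control limits, cut at about 13% in these data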
# beta cell repl = induces beta-cell replication in MIN6 cells. MIN6 cells proliferation, ATPlite luminescence, 48 h; cells starved in 0.2% serum; 100% = growth in 10% serum. proliferation, % at 10 µM. AID 2380. hit rate 0.29% among 330,000;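 active = compounds whose signal lies at least 3.5 SD above the mean of all wells on their plate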;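 also: 0% = DMSO-treated cells in low-serum medium and 100% = 10% serum control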
# V-ATPase pH SP = regulators of yeast V-ATPase proton transport; shares compounds with V-ATPase pHluor; response, % at 10 µM; hit rate 2% among 980; S. cerevisiae pHLuorin cytosolic pH; AID 602197; in the data active = response above about 24%;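 also: plate controls were vehicle wells for no effect and positive control wells for full effect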
# Numbers without * were called inactive; i = inactive; . = no result shown. The list is not random: actives were taken first. Their share in the collection is about 1.9%.
SMILES,Rce1 inh,T cell modulator,V-ATPase pHluor,Yeast superoxide,proKLK7 act,beta cell repl,V-ATPase pH SP
COc1ccccc1NC(=O)c1c(Nc2ccccc2C)sc(C(=O)Nc2cccc(Cl)c2)c1N,i,429,12*,114,-1,-6,-2
Cn1nc(C(=O)NNC(=O)c2ccccc2F)c2ccccc2c1=O,.,213,1,100,0,-4,.
CC(=O)NCCNS(=O)(=O)c1ccc(C)c([N+](=O)[O-])c1,i,318,10*,87,0,-1,1
COc1ccccc1N1CCN(CC(=O)c2ccc3ccn(C(C)=O)c3c2)CC1,i,314,3,102,.,1,.
CSc1scc2c1-c1nc(SCC(=O)C(C)(C)C)ncc1CC2,.,285,-1,86,-7,-3,.
O=C(NCc1ccncc1)C1CCC(=O)N(CCc2ccc(Cl)cc2)C1 (configuration not stated),i,415,5,98,0,-2,.
CCOC(=O)c1c(C)c(-c2ccccc2)n(CC(=O)NCCCN(CC)CC)c1C,i,314,15*,94,-1,-2,0
CC(=O)NC(CC(=O)OCC(=O)c1c(N)n(C)c(=O)n(C)c1=O)c1ccccc1 (configuration not stated),i,150,11*,104,0,0,-1
Cc1cc(C)c(NC(=O)CSc2nc3ccc(N4C(=O)c5ccccc5C4=O)cc3s2)c(C)c1,i,272,9.0*,116,-1,-2,-47
COc1cccc(/C=C2\SC(=S)N(CCC(=O)NNC(=O)c3ccccc3OC)C2=O)c1,i,830,2,87,0,0,.
Cn1c(O)c(N=NC(=O)CNC(=O)c2ccccc2)c2cc(Br)ccc21,i,380,0,79,1,-1,.
CCOC(=O)c1nc2ccccc2c(C)c1C,i,207,4,102,0,0,2
O=C(CCCC(=O)c1ccc(F)cc1)c1ccc(F)cc1,i,179,8,84,0,-1,1
O=C(Nc1ccc(Oc2ccccc2)nc1)C1CCN(Cc2ccco2)CC1,i,464,8.7*,91,0,-2,1
O=C1CC(=O)C(n2cncn2)C(c2ccc(Cl)cc2)C1 (configuration not stated),i,553,7.5*,102,0,-1,2
COC(=O)[C@@]12CCCCC3=C1N(CCC3)C(=O)[C@H]2CC(=O)NCc1ccccc1,.,.,.,.,0,.,.
CC/C(C)=N\NC(=O)CNC(=O)c1ccc(Cl)cc1Cl,i,100,12*,110,1,-1,2
CCOC(=O)Cn1c(C)cc(=O)c2ccccc21,i,265,0,92,1,0,-5
Cc1ccccc1NC(=O)C(C)SCc1ccccc1 (configuration not stated),i,194,7,96,0,-1,.
CCc1ccccc1OCC(=O)Nc1cccc(S(=O)(=O)NC2=NCCC2)c1,.,480,9.5*,111,1,0,1
CCOC(=O)Cn1c2ccccc2c2nc3ccccc3nc21,i,384,-4,99,0,-3,-53
COc1ccc(CC(=O)OC(C)C(=O)c2ccc(C)cc2)cc1 (configuration not stated),i,216,8.3*,106,0,0,-3
Cc1ccc2oc(C(=O)N(C)Cc3ccc(C)o3)c(C)c2c1,i,270,12*,120,-1,1,69*
CC1=NOC(=O)/C1=C/c1ccc2c(c1)OCO2,i,112,11*,82,0,0,-31
O=C(CN1CCN(c2ccccn2)CC1)Nc1ccc2ccccc2c1,i,232,-2,95,0,1,.
O=C(NCCCNC(=O)c1ccc(F)cc1)c1ccc(F)cc1,i,298,4,103,-1,1,1
